Screening data: PubChem, Broad Institute
PolyA inhibitor: polyadenylation inhibitors in yeast reporter cells, primary screen, luminescence, S. cerevisiae | activity score, % at 12 µM | 300,000 tested, 0.02% active | AID 1875, 2009 | S. cerevisiae SKY197-pL101 polyadenylation reporter, beta-gal luminescence; efflux-impaired pdr1/pdr3 knockout yeast; score 100 = 6 SD above DMSO;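 active = lowest replicate activity score at least 50, where 100 means six control SD above control mean; inconclusive = lowest score under 50 but half or more replicates reach 50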;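 note: yeast exposed to compound for 9 h at 30 °C; higher score means more reporter readthrough which indicates perturbed polyadenylation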
Beta cell apopt: inhibitors of cytokine-induced beta cell apoptosis, primary screen, luminescence; INS-1E cytokine-induced death, ATP luminescence, 48 h; percent of positive-control rescue, neutral wells zero; protection from apoptosis, % (concentration not given with the values); 300,000 tested, 0.8% active;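 active = Every replicate reaches about 75%, or at least half do and their mean reaches it too, limit read from the data; inconclusive = At least half of replicates reach the limit but their mean does not; inactive = Under half of replicates reach the limit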;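 note: higher means more ATP so stronger rescue from cytokine killing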
Calb FLC: C. albicans growth inhibition with fluconazole, primary screen, CaCi-2 strain, Alamar Blue fluorescence; C. albicans CaCi-2 (fluconazole-resistant clinical isolate) + fluconazole, 48 h; growth inhibition, % (test concentration not listed); 300,000 tested, 0.57% active; AID 1979, 2009;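 active = growth inhibition above about 58% in most replicates, limit read from the data, passing the limit was not always enough; inconclusive = exactly half the replicates above a set limit; inactive = most replicates below a set limit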;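 note: all wells also contain fluconazole at 8 µg/ml as a sub-toxic cotreatment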
T cruzi inh: inhibitors of intracellular T. cruzi growth, primary screen, luminescence, NIH3T3 host cells. T. cruzi beta-gal in NIH3T3, 90 h. inhibition, % (test concentration not listed). 300,000 tested, 1.4% active;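 active = mean inhibition across valid replicates above about 55%, limit read from the data; inconclusive = mean below that limit but half or more replicates reach it; inactive = mean below it, under half of replicates reach it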;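 note: signal also drops with host cell toxicity which is not excluded here; higher percent means less beta-gal luminescence so fewer parasites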
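System: Mouse NIH/3T3 fibroblasts infected with β-gal-expressing T. cruzi Tulahuen C4 | Quantity: NIH/3T3 cells, 5,000 per well | Reagent: 5000 reporter trypomastigotes per well | Dosing: Compound pinned at 50 nL/well, DMSO | Schedule: 3 h host attachment, then at least 90 h co-culture | Detection: GalScreen luminescence, 60 min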
CSC inhib: cancer stem cell viability inhibitors, primary screen, luminescence; cancer stem cell-like cells viability; inhibition, % at 7.5 µM; 300,000 tested, 1.1% active; in the data active = inhibition above about 75%; inconclusive = no clear call, values can overlap the other calls; tested in HMLE shEcad cells
HIF act: HIF pathway transcriptional activators, primary screen, cell-based, U2OS HRE-luciferase, luminescence; U2OS HRE-luciferase reporter; normalized: DMSO 0%, desferrioxamine 100%; AID 1910, 2009; 300,000 tested, 0.32% active; activation, % at 7.5 µM (by protocol);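 active = mean activation of at least 10% of the iron chelator positive control signal, with at least half of replicates also reaching 10%; inconclusive = mean and replicate majority disagree about reaching 10%; inactive = mean and most replicates under 10%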
Of the large screens only hits and unclear results are named; the others gave an inactive call. Compounds with a hit are over-represented: about 3.1% of the library has one in this group of screens.

COc1ccc(-c2nc3ccc(C)cn3c2NCc2ccccc2)cc1SC1CCCCC1	Beta cell apopt 99, T cruzi inh 63
Cc1onc(-c2c(Cl)cccc2Cl)c1NC(=O)NNc1ccccc1	none
COc1ccc(/C=N/NC(=O)COc2ccccc2-c2ccccc2)cc1	none
Cc1nccn1CCCNC(=O)CC1C(=O)NCCN1Cc1ccc(F)cc1Cl (stereo unspecified)	none
CCOC(=O)C1(CC2CCCCO2)CCN(C(=O)NCc2ccccc2)CC1 (stereo unspecified)	none
CC(=O)C(C)n1c(CN(C)Cc2ccccc2)nc2c1c(=O)n(C)c(=O)n2C (stereo unspecified)	none
C=C1[C@@H](O)[C@@H]2O[C@]3(CC[C@H](/C=C/[C@@H](C)[C@@H]4CC(C)=CC5(O[C@H](C[C@@](C)(O)C(=O)OC)CC[C@H]5O)O4)O3)CC[C@H]2O[C@@H]1[C@@H](O)C[C@H](C)[C@H]1OC2(CCCCO2)CC[C@H]1C (stereo partly specified)	Beta cell apopt 108, CSC inhib 77 (no result: PolyA inhibitor, Calb FLC, T cruzi inh, HIF act)
Cc1ccccc1NC(=O)/C=C/c1ccc([N+](=O)[O-])s1	Beta cell apopt 120, Calb FLC inconclusive, CSC inhib 98
O=c1c2c(-c3ccccc3)csc2nc2c3ccccc3c(NCCN3CCOCC3)nn12	none (no result: Beta cell apopt, CSC inhib)
Cc1cc(C(=O)NNC(=O)c2c(-c3c(Cl)cccc3Cl)noc2C)no1	none
COc1ccc(-c2cccc(C3CC=CC4C3C(=O)N(Cc3ccccc3)C4c3ccc(OC)c(Cl)c3)c2)cc1 (stereo unspecified)	PolyA inhibitor inconclusive
COC(=O)[C@@]12CCCN1[C@H](c1ccc(-c3cccc(Cl)c3)cc1)[C@H]1C(=O)N(C)C(=O)[C@H]12	none
Cc1[nH]c2ccccc2c1CCN(Cc1cccnc1)C(=S)Nc1cccc(F)c1	T cruzi inh 57.7
Clc1ccc(-c2csc3ncnc(Cl)c23)cc1	none (no result: Beta cell apopt)
COc1ccc(-c2sc(Nc3ccccc3)n[n+]2-c2ccc(F)cc2)cc1Br	none
COc1cc(OC)cc(C(=O)NC2CCN(Cc3nnnn3Cc3ccc(F)cc3)CC2)c1	Calb FLC 116
Cc1cc2nc3n(c2cc1C)CCCN3	T cruzi inh 67.5
CCC(C)(C)NC(=O)CN(C(=O)CCC(=O)Nc1nccs1)c1ccc2c(c1)OCCO2	none
CCN(CC)C(=O)[C@H]1CC(CC(=O)NCCN2CCOCC2)C(=O)N2CCc3c([nH]c4ccccc34)[C@]12C (stereo partly specified)	none (no result: PolyA inhibitor, Calb FLC, T cruzi inh, HIF act)
COc1ccc(NC(=O)c2nc(S(=O)(=O)Cc3cccc(C)c3)ncc2Cl)c(OC)c1	none
Cc1cc2oc3ccc(NCCCn4ccnc4)cc3c(=O)c2cc1C	Calb FLC 86 (no result: Beta cell apopt)
Cc1ccc(SC[C@H](C)CN2CC[C@H](C(C)(C)C)CCC2=O)cc1	CSC inhib 76.5
O=C(NCCS(=O)(=O)N1CCN(c2ccccc2F)CC1)C1CC(=O)N(c2ccc(F)cc2)C1 (stereo unspecified)	HIF act 456 (no result: Beta cell apopt)
Cc1cccc(C(=O)N[C@H](C(=O)Nc2ncc(C)s2)C(C)C)c1	Beta cell apopt 76, CSC inhib 79
C=CCn1c(SCc2ccc(C(=O)O)cc2)nc2sc(C)c(C)c2c1=O	none
COc1cc(/C=C2/CC(C)OC2=O)c([N+](=O)[O-])cc1OC (stereo unspecified)	none
CCCC(=O)N/N=C1\CS(=O)(=O)N(C)c2ccsc21	none
COc1ccc(S(=O)(=O)Nc2ccccc2C(=O)NCc2ccco2)cc1	none
c1ccc(-c2csc3ncnc(NCC4COc5ccccc5O4)c23)cc1 (stereo unspecified)	Beta cell apopt 127.1
O=C(O)c1ccccc1-c1ccccc1C(=O)NCc1ccccc1Cl	none (no result: Beta cell apopt)
O=c1c2c(c(-c3ccccc3)nn1Cc1ccccc1)CCCC2	none
N/C(=N\OC(=O)c1cccs1)C1(c2ccc(Cl)cc2Cl)CC1	none
Cc1cc(C)n2nc(C(=O)Nc3ccc4c(c3)CCC4)nc2n1	none
Cc1[nH][nH]c(=O)c1C(c1ccc(Cl)cc1)c1c(C)[nH][nH]c1=O	none
Oc1ccc(C=NC2CCCCC2)c(O)c1	none
CSCCC(NC(=O)c1ccccc1)C(=O)N1CCN(C(c2ccccc2)c2ccccc2)CC1 (stereo unspecified)	none
O=S(=O)(c1cccc(F)c1)N1CCN(c2nc(-c3cccnc3)nc3ccccc23)CC1	none (no result: PolyA inhibitor, Calb FLC, T cruzi inh, HIF act)
COc1ccccc1NC(=O)C(C)N(C)Cc1ccc(Cl)s1 (stereo unspecified)	none
O=C(CN(Cc1ccco1)C(=O)c1ccc(F)cc1)Nc1ccccc1Br	none (no result: PolyA inhibitor, Calb FLC, T cruzi inh, HIF act)
COc1ccc(OC)c(N/C(C)=C/C(=O)c2ccccc2)c1	T cruzi inh 55.9
NS(=O)(=O)c1ccc(CCNC(=O)COC(=O)c2ccc([N+](=O)[O-])o2)cc1	none (no result: PolyA inhibitor, Calb FLC, T cruzi inh, HIF act)
COc1cccc(NC(=S)NCCC(c2ccccc2)c2ccccc2)c1	none
O=C(c1cc(Br)ccc1O)N1CCN(S(=O)(=O)Cc2ccccc2)CC1	none (no result: PolyA inhibitor, Calb FLC, T cruzi inh, HIF act)
CC(=O)C(=Cc1ccc(C(=O)O)cc1)C(C)=O	none (no result: Beta cell apopt)
COc1ccc(/C=C(/C(=O)c2ccc(Cl)cc2Cl)n2cncn2)cc1	T cruzi inh 62
CCC(C)NCCOCCOc1ccc(Cl)c2ccccc12 (stereo unspecified)	T cruzi inh 55 (no result: CSC inhib)
Cc1cccc(NS(=O)(=O)c2cccc(C(=O)NCCCN3CCOCC3)c2)c1	none (no result: Beta cell apopt)
CC1CCN(Cc2nnnn2CCCC(=O)NCCc2cnn(C)c2)CC1	HIF act 67.0
Cc1ccc(C2=CC(c3ccc(N(C)C)cc3)n3nnnc3N2)cc1 (stereo unspecified)	Beta cell apopt 108
CCN(CC)CCOc1ccc2c(c1)C(=NO)c1cc(OCCN(CC)CC)ccc1-2	Beta cell apopt inconclusive, HIF act 61.6
Cc1nn(-c2ccccc2)c(N2CCCC2)c1/C=N/NC(=S)Nc1ccccc1F	none (no result: Beta cell apopt)
CN(C)CCCNc1c2c(nc3cc(-c4cccc(F)c4)nn13)CCC2	T cruzi inh 68
CCn1ccnc1CN(C)Cc1cn(-c2cc(C)ccc2C)nc1-c1ccccc1	none
Cc1ccc(CNC(=O)Cc2noc3ccccc23)cc1	none
O=C(Nc1ccn(Cc2ccccc2F)n1)c1ccc(COc2ccccc2Cl)cc1	CSC inhib 139.0
Cc1ccc(S(=O)(=O)N2CCCCC2)cc1NC(=O)c1cc2ccccc2o1	none (no result: PolyA inhibitor, Calb FLC, T cruzi inh, HIF act)
Cc1ccc([N+](=O)[O-])c2cccnc12	none
Cc1ccc2nc(/N=C(\N)NC(=O)NC3CCCCC3)nc(C)c2c1	none
O=C(Nc1ncccc1O)c1ccc(S(=O)(=O)Nc2ccccc2)cc1	HIF act 72 (no result: Beta cell apopt)
CCOc1ccc(OCC)c(NC(=O)CN2CCN(c3ccc(C)cc3C)CC2)c1	T cruzi inh 65
Oc1ccc(N2CCN(c3nc(-c4cccs4)nc4ccccc34)CC2)cc1	CSC inhib 86.9
O=C(CN1CCC(C(O)(c2ccccc2)c2ccccc2)CC1)Nc1cc(Cl)ccc1Cl	T cruzi inh 54.8 (no result: HIF act)
Cc1ccc2c(c1)c(N=O)c(O)n2Cc1ccc(Cl)cc1	CSC inhib 103.6
O=[N+]([O-])c1cccnc1N/N=C/c1ccccc1O	Beta cell apopt 109.7, HIF act 20.7
